In general, inhibition refers to the drop in the measured response relative to a control, in per cent. Read a low inhibition as a response near the control. What is called IC50 is the concentration needed to halve the response being measured. In general, half-life refers to the time needed for the level to fall by half in the phase considered. Low values mean fast loss, high ones slow loss.

The record followed here is ChEMBL document CHEMBL4321818, “Anti-biofilm Agents against Pseudomonas aeruginosa: A Structure-Activity Relationship Study of C-Glycosidic LecB Inhibitors” (J Med Chem, 2019).

Each structure is given as a SMILES string. Active and inactive are the calls of the source.

Data set [1] relates to Pseudomonas aeruginosa. The experiment in a line: Antibacterial activity against Pseudomonas aeruginosa PA14 transfected with pMP7605 plasmid at 100 uM after 23 hrs by fluorescence based confocal light microscopic analysis. Format: functional, organism-based.
Data set [2] relates to Pseudomonas aeruginosa. The experiment in a line: Antibiofilm activity against Pseudomonas aeruginosa PA14 transfected with pMP7605 plasmid at 100 uM after 48 hrs by fluorescence based confocal light microscopic analysis relative to control. Particulars: PA14, 48 h. The format is functional. Summed up:
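P. aeruginosa PA14 wild type carrying the mCherry plasmid pMP7605 was grown overnight in LB at 37 °C, then diluted to OD600 0.02 in M63 minimal medium. Compound (100 µM final, from DMSO stock) was added and cultures incubated 48 h at 30 °C. Biofilm biomass was quantified by confocal laser scanning microscopy versus DMSO control; means ± SD of three independent assays, Student's t test.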

Data set [3] in a line: Intrinsic clearance in C57BL/6J mouse liver microsomes at 1 uM preincubated for 10 mins followed by NADPH addition and measured up to 45 mins by LC-MS/MS analysis. Format: ADME, Microsome. Particulars: 0.75 h. The method in brief:
(§1)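 Compound at 1 µM in 0.1 M phosphate buffer pH 7.4 with liver microsomes at 0.5 mg/mL. Preincubated 10 min, then started with an NADPH regenerating system. Sampled at 1–45 min at 37 °C and quenched in MeCN with internal standard. Supernatant analyzed by LC-MS/MS. CLint = −slope of ln(peak area ratio) vs time × 1000/protein concentration. CYP marker substrates served as quality control.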
Background: Liver microsomes are vesicles of endoplasmic reticulum, rich in cytochrome P450 enzymes.

Data set [4] is described as follows: Intrinsic clearance in human liver microsomes at 1 uM preincubated for 10 mins followed by NADPH addition and measured up to 45 mins by LC-MS/MS analysis. Format: ADME, Microsome. As to conditions: 0.75 h. The method in brief:
as §1

The nature of data set [5]: Stability in mouse plasma at 25 uM measured up to 120 mins by HPLC-MS analysis. Format: ADME, cell-free. As to conditions: 2 h. Summed up:
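Compound from DMSO added to mouse plasma (pH 7.4, 37 °C) at 25 µM final. Incubated 0, 15, 30, 60, 90 and 120 min at 37 °C. Aliquots extracted with methanol containing internal standard and analyzed by HPLC-MS, normalized to internal standard and time 0. Procaine and propoxycaine served as unstable controls, procainamide (250 µM) as stable control. At least three independent repeats.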

Data set [6] concerns HepG2. The experiment in a line: Cytotoxicity against human HepG2 cells assessed as cell viability at 100 uM after 24 hrs by MTT assay relative to control. The format is cell-based. Particulars: hepg2, 24 h. Summed up:
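Hep G2 cells in DMEM + 10% FCS were grown to 75% confluency, then exposed to compound (0.01–100 µM, 0.1% DMSO final) for 24 h at 37 °C, 5% CO2. MTT was added at 1 mg/mL final for 3 h and solubilised in 0.04 M HCl/2-propanol; A560 read with 670 nm reference. Normalised (A−B)/(C−B) to 0.5% Triton X-100 and vehicle controls; SD of ≥3 assays.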

Data set [7] in a line: Protein binding in CD1 mouse plasma after 2 hrs by HPLC analysis relative to control. Format: ADME, cell-free. As to conditions: for fraction unbound at 2 h: CD1, mouse, read-out: PPB; for PPB: mouse, 2 h. Summed up: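 Rapid equilibrium dialysis with compound at 100 µM final in pooled CD-1 mouse plasma, naproxen as control. Incubated 37 °C for 2 h at 800 rpm. Samples matrix-matched, extracted with cold MeCN/H2O (90:10) containing caffeine internal standard, and quantified by HPLC-MS/MS. %free = buffer/plasma chamber concentration × 100; %bound = 100 − %free.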

Data set [8] relates to HepG2. The experiment in a line: Cytotoxicity against human HepG2 cells assessed as reduction in cell viability up to 100 uM after 24 hrs by MTT assay. Particulars: hepg2, 24 h. Format: cell-based. The method in brief:
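Hep G2 cells grown in DMEM with 10% heat-inactivated FCS at 37 °C, 5% CO2, seeded and grown to 75% confluency. Exposed to 0.01–100 µM compound (DMSO stock diluted in PBS, final DMSO 0.1%) for 24 h. Washed, then MTT at 1 mg/mL final for 3 h. Solubilized in 0.04 M HCl/2-propanol, read at 560 nm with 670 nm reference. Normalized as (A−B)/(C−B), with B the Triton X-100 (0.5%) control and C the vehicle control. At least three assays.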
(In general: Tetrazolium dyes change colour on reduction, which living cells bring about.)

The target of data set [9] is T1, Fucose-binding lectin PA-IIL (Pseudomonas aeruginosa (strain ATCC 15692 / DSM 22644 / CIP 104116 / JCM14847 / LMG 12228 / 1C / PRS 101 / PAO1), UniProt Q9HYN5). Kind of data set: Inhibition of N-(fluorescein-5-yl)-N'-(alpha-L-fucopyranosyl ethylen)thiocarbamide binding to Pseudomonas aeruginosa PAO1 LecB incubated for 22 to 24 hrs by fluorescence polarization assay.
Target sequence in this assay (Q9HYN5 whole entry): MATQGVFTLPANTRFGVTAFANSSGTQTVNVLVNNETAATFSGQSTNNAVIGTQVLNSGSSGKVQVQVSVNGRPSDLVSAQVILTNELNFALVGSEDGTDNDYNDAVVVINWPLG

Data set [10] deals with T1, Fucose-binding lectin PA-IIL. Kind of data set: Inhibition of N-(fluorescein-5-yl)-N'-(alpha-L-fucopyranosyl ethylen)thiocarbamide binding to Pseudomonas aeruginosa PA14 LecB incubated for 22 to 24 hrs by fluorescence polarization assay.
Target sequence in this assay (Q9HYN5 1-115): as the sequence (Q9HYN5 whole entry) above
Data set [11] can be described thus: Solubility of compound in TBS/Ca containing 1% DMSO at 1 mM. Particulars: 1000 µM.
Data set [12] can be described thus: Half life in CD1 mouse plasma at 10 mg/kg, po or ip after 24 hrs. The format is ADME, organism-based.

As for `C[C@@H]1O[C@H](CNS(=O)(=O)c2ccc(C#Cc3ccccc3)s2)[C@@H](O)[C@H](O)[C@@H]1O`, the result in the data set with Pseudomonas aeruginosa [1] was inactive. In addition, in the data set with Pseudomonas aeruginosa [2], the inhibition at 100 µM is above 90%. In addition, the “Intrinsic clearance (CLint)” value in data set [3] and in [4] was below 10 µL/min/mg in each case. Also, in [5], the Stability result is given as “Stable”. Further, the Activity with HepG2 [6] is given as 64%. Moreover, in data set [7], the fraction unbound at 2 h lay in the range of 0.3 to 0.4.

As for `CO[C@H]1O[C@H](CNS(=O)(=O)c2cccs2)[C@@H](O)[C@H](O)[C@@H]1O`, the fraction unbound at 2 h in [7] was 0.3 to 0.4.

Regarding `Cc1cc(S(=O)(=O)NC[C@H]2O[C@@H](C)[C@@H](O)[C@@H](O)[C@@H]2O)c(C)s1`, the outcome with Pseudomonas aeruginosa [1] was inactive. Further, in the data set with Pseudomonas aeruginosa [2], the inhibition at 100 µM is above 80%. In addition, the “Intrinsic clearance (CLint)” value in data set [3] and in data set [4] was below 10 µL/min/mg each time. Also, the Stability entry in [5] is on record as “Stable”. Also, the Activity entry in the data set on HepG2 [8] is “Non-Toxic”. In addition, the fraction unbound at 2 h in data set [7] was 0.3 to 0.4.

For `C[C@@H]1O[C@H](CNS(=O)(=O)c2ccc(C#CCCc3ccccc3)s2)[C@@H](O)[C@H](O)[C@@H]1O`, the results for the IC50 in data set [9] and in [10] were 3.13 µM and 0.4 µM, respectively.

Take `Cc1oncc1S(=O)(=O)NC[C@H]1O[C@@H](C)[C@@H](O)[C@@H](O)[C@@H]1O`: the “Intrinsic clearance (CLint)” value in data set [3] and in data set [4] was below 10 µL/min/mg in each case. In addition, the Stability entry in data set [5] is listed as “Stable”. Besides, in the data set with HepG2 [8], the Activity result is given as “Non-Toxic”. In addition, the fraction unbound at 2 h in [7] lay in the range of 0.3 to 0.4.

Consider `C[C@@H]1O[C@H](CNC(=O)c2ccc(-c3ccccc3)s2)[C@@H](O)[C@H](O)[C@@H]1O`, for which the solubility entry in data set [11] is reported as “Insoluble”.

Take `C[C@@H]1O[C@H](CNS(=O)(=O)c2ccco2)[C@@H](O)[C@H](O)[C@@H]1O`: the IC50 in data set [9] came to 3.15 µM; in data set [10], 0.46 µM.

Regarding `C[C@@H]1O[C@H](CNS(=O)(=O)c2cc(Cl)c(Cl)s2)[C@@H](O)[C@H](O)[C@@H]1O`, the “Intrinsic clearance (CLint)” value in data set [3] and in data set [4] was below 10 µL/min/mg each time. Moreover, the Stability entry in [5] is listed as “Stable”. Also, the Activity result in the data set on HepG2 [8] is listed as “Non-Toxic”.

On to `CO[C@H]1O[C@H](CNS(=O)(=O)c2c(C)cc(C)cc2C)[C@@H](O)[C@H](O)[C@@H]1O`, for which the fraction unbound at 2 h in data set [7] was in the range of 0.3 to 0.4.

In the case of `Cc1cc(S(=O)(=O)NC[C@H]2O[C@@H](C)[C@@H](O)[C@@H](O)[C@@H]2O)c(C(F)(F)F)o1`, the values for the IC50 in data set [9] and in data set [10] were 3.47 µM and 0.46 µM, respectively.

Take `C[C@@H]1O[C@H](CNS(=O)(=O)c2ccsc2)[C@@H](O)[C@H](O)[C@@H]1O`: the IC50 in data set [9] is 1.85 µM; in [10], 0.59 µM.

As for `Cc1ccsc1S(=O)(=O)NC[C@H]1O[C@@H](C)[C@@H](O)[C@@H](O)[C@@H]1O`, the IC50 in [9] is 1.32 µM; in data set [10], 0.2 µM.

On to `Cc1ccc(C#Cc2ccc(S(=O)(=O)NC[C@H]3O[C@@H](C)[C@@H](O)[C@@H](O)[C@@H]3O)s2)cc1`, for which the IC50 in data set [9] came out at 1.72 µM; in data set [10], 0.35 µM.

In turn, `C[C@@H]1O[C@H](CNS(=O)(=O)c2cccs2)[C@@H](O)[C@H](O)[C@@H]1O` yielded a PPB in [7] of 81%. Also, the half-life in [12] came out at 34 min.

Turning to `COc1ccc(C#Cc2ccc(S(=O)(=O)NC[C@H]3O[C@@H](C)[C@@H](O)[C@@H](O)[C@@H]3O)s2)cc1`, the IC50 in data set [9] came to 1.75 µM; in [10] it was 0.28 µM.

Regarding `C[C@@H]1O[C@H](CNS(=O)(=O)c2ccc(/C=C\c3ccccc3)s2)[C@@H](O)[C@H](O)[C@@H]1O`, the IC50 in [9] is 2.32 µM; in [10], 0.44 µM.

For `C[C@@H]1O[C@H](CNC(=O)c2cc3ccccc3o2)[C@@H](O)[C@H](O)[C@@H]1O`, the IC50 came to 10.2 µM in data set [9] and 2.41 µM in data set [10].

As for `CCc1ccc(S(=O)(=O)NC[C@H]2O[C@@H](C)[C@@H](O)[C@@H](O)[C@@H]2O)s1`, the IC50 in data set [9] worked out at 4.02 µM; in data set [10] it was 0.38 µM.

Consider `Cc1cccc(C#Cc2ccc(S(=O)(=O)NC[C@H]3O[C@@H](C)[C@@H](O)[C@@H](O)[C@@H]3O)s2)c1`, for which the IC50 in data set [9] was 1.72 µM; in data set [10], 0.3 µM.

In the case of `Cc1cc(C)c(S(=O)(=O)NC[C@H]2O[C@@H](C)[C@@H](O)[C@@H](O)[C@@H]2O)c(C)c1`, in [7], the PPB is listed as 73%. In addition, the half-life in [12] stood at 17 min.

`C[C@@H]1O[C@H](CNS(=O)(=O)c2ccn(C)n2)[C@@H](O)[C@H](O)[C@@H]1O`: the IC50 in [9] came to 7.01 µM; in data set [10] it was 0.73 µM.

Regarding `C[C@@H]1O[C@H](CNS(=O)(=O)c2ccc(Br)s2)[C@@H](O)[C@H](O)[C@@H]1O`, the IC50 is 3.31 µM in [9] and 0.57 µM in data set [10].

In the case of `C[C@@H]1O[C@H](CNC(=O)c2ccccc2)[C@@H](O)[C@H](O)[C@@H]1O`, the IC50 in [9] turned out to be 8.73 µM; in data set [10], 3.54 µM.

Turning to `Cc1ccc(S(=O)(=O)NC[C@H]2O[C@@H](C)[C@@H](O)[C@@H](O)[C@@H]2O)s1`, the IC50 was 3.53 µM in [9] and 0.56 µM in data set [10]. For the same compound, the “Intrinsic clearance (CLint)” value in data set [3] is 10 µL/min/mg; in data set [4] it was below 10 µL/min/mg. Further, in data set [5], the Stability result is given as “Stable”. Besides, the Activity entry in the data set on HepG2 [8] is given as “Non-Toxic”. Besides, the fraction unbound at 2 h in [7] lay in the range of 0.3 to 0.4.

Take `Cc1ccccc1C#Cc1ccc(S(=O)(=O)NC[C@H]2O[C@@H](C)[C@@H](O)[C@@H](O)[C@@H]2O)s1`: the IC50 in data set [9] came to 1.62 µM; in data set [10], 0.27 µM.

`Cc1csc(S(=O)(=O)NC[C@H]2O[C@@H](C)[C@@H](O)[C@@H](O)[C@@H]2O)c1`: the IC50 in data set [9] was determined as 2.55 µM; in [10], 0.32 µM.
